Assay results taken from ChEMBL document CHEMBL2331403, “Discovery and optimization of a novel series of potent mutant B-Raf(V600E) selective kinase inhibitors” (J Med Chem, 2013).

Tests used:
[1] = test system: Plasma; experiment: Fraction unbound in human plasma by LC-MS/MS analysis; assay type: ADME, cell-free
[2] = Oral bioavailability in Han Wistar rat at 10 mg/kg; assay type: ADME, organism-based; details: in vivo
Summary of the method: (§1)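 Rat PK study: oral dose 10 mg/kg in 0.1% HPMC; intravenous dose 3 mg/kg in 40% DMA/40% TEG/20% saline. Half-life taken from the iv arm; F not determined where no oral dose was given.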

[3] = Volume of distribution at steady state in Han Wistar rat at 10 mg/kg, po and 3 mg/kg, iv; assay type: ADME, organism-based; details: in vivo, read-out: Vdss; summary of the method: as §1
[4] = test system: Plasma; experiment: Drug uptake in plasma of po dosed nude mouse xenografted with human A375 cells after 2 hrs; assay type: ADME, organism-based, A-375; details: in vivo
Summary of the method: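 A375 xenograft mice given a single oral dose; tumors and plasma harvested 2 h later. Tumor pERK measured by Western blot with equal protein loading, normalized to total ERK, and expressed as percent reduction in pERK.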

Row | Compound | Cp(f) [1] [%] | bioavailability [2] [%] | Vd [3] [L/kg] | Drug uptake [4]
1 | COCCNC(C)c1ccc(Nc2ncc3cc(-c4ccncc4)ccc3n2)cc1 (configuration not stated) | 9.4 | 31 | 4.9 | 
2 | C[C@@H](NC(=O)[C@H]1CCCCN1)c1ccc(Nc2ncc3cc(-c4ccncc4)ccc3n2)cc1 | 5.1 | 28 | 13 | 
3 | COCCC(=O)N(C)c1ccc(Nc2ncc3cc(-c4ccncc4)ccc3n2)cc1 |  | 60 | 0.7 | 
4 | C[C@@H](NC(=O)[C@H]1CCCCN1CCO)c1ccc(Nc2ncc3cc(-c4ccncc4)ccc3n2)cc1 | 3.4 |  |  | 
5 | COCCN(C)c1ccc(Nc2ncc3cc(-c4ccncc4)ccc3n2)cc1 | < 1 |  |  | 
6 | CC(=O)N[C@H](C)c1ccc(Nc2ncc3cc(-c4ccncc4)cc(C)c3n2)cc1 | < 1 |  |  | 
7 | C[C@@H](NC(=O)[C@H]1CCCN1)c1ccc(Nc2ncc3cc(-c4ccncc4)ccc3n2)cc1 | 1.4 |  |  | 
8 | CC(=O)N[C@H](C)c1ccc(Nc2ncc3cc(-c4ccncc4)cc(Cl)c3n2)cc1 | < 1 |  |  | 
9 | CC(=O)NC(C)c1ccc(Nc2ncc3cc(-c4ccncc4)ccc3n2)cc1 (configuration not stated) | 5 |  |  | 
10 | CC(=O)N[C@H](C)c1ccc(Nc2ncc3cc(-c4ccncc4)ccc3n2)cc1 | 6 | 100 | 0.8 | Dose-dependent effect
11 | C[C@@H](NC1=CC(=O)CCC1)c1ccc(Nc2ncc3cc(-c4ccncc4)ccc3n2)cc1 | 1.3 | 17 | 0.67 | 
12 | C[C@@H](NC1=CC(=O)CNC1)c1ccc(Nc2ncc3cc(-c4ccncc4)ccc3n2)cc1 | 3.6 |  | 7.9 | 
13 | CC(=O)N[C@H](C)c1ccc(Nc2ncc3cc(-c4ccncc4)c(C)cc3n2)cc1 | 1.9 |  |  | 
14 | CC(=O)N[C@H](C)c1ccc(Nc2ncc3cc(-c4ccncc4)c(Cl)cc3n2)cc1 | < 1 |  |  | 
15 | COCCC(=O)N[C@@H](C)c1ccc(Nc2ncc3cc(-c4ccncc4)ccc3n2)cc1 | < 1 |  |  | 
16 | COc1cc2nc(Nc3ccc([C@@H](C)NC(C)=O)cc3)ncc2cc1-c1ccncc1 |  |  | 0.67 | 
17 | C[C@@H](NC(=O)C1CCNCC1)c1ccc(Nc2ncc3cc(-c4ccncc4)ccc3n2)cc1 | 3.4 |  |  | 
18 | COCCC(=O)N[C@H](C)c1ccc(Nc2ncc3cc(-c4ccncc4)ccc3n2)cc1 | 1.5 |  |  | 
19 | C[C@@H](NC1=CC(=O)NCC1)c1ccc(Nc2ncc3cc(-c4ccncc4)ccc3n2)cc1 | 2.3 |  |  | 
20 | C[C@@H](NC(=O)[C@H]1CCCNC1)c1ccc(Nc2ncc3cc(-c4ccncc4)ccc3n2)cc1 | 1.7 |  |  | 
21 | C[C@@H](NC(=O)C1CCCCN1C)c1ccc(Nc2ncc3cc(-c4ccncc4)ccc3n2)cc1 (mixture of isomers) | 3.8 |  |  | 
